The sample as a whole holds a higher share of hits than the screen did.
UCH37 DUB inh – inhibitors of human UCH37 deubiquitinase, primary screen, biochemical, Ub-AMC cleavage, fluorescence | Ubiquitin carboxyl-terminal hydrolase isozyme L5 (Homo sapiens), Q9Y5K5 | actives 0.33% (n = 330,000) | purified proteasome/UCH37 | inhibition, % (test concentration not listed) | AID 588478, 2011;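 active = mean inhibition over replicate wells above about 20%, limit read from the data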;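 note: 0% = compound-free wells with enzyme and 100% = wells lacking proteasome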
Target sequence (Q9Y5K5 whole entry, looked up): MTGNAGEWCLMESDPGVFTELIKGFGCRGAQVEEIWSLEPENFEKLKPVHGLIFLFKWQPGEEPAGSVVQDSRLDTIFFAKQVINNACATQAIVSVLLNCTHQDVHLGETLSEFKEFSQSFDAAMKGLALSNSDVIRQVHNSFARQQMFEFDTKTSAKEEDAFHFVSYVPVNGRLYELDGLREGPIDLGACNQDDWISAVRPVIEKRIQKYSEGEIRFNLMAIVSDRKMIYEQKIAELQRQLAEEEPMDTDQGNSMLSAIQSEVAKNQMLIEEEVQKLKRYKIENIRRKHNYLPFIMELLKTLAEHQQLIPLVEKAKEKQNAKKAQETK
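Assay system: Proteasome-bound UCH37. Buffer or medium: pH 7.4 Tris-HCl (50 mM) with ovalbumin, ATP-MgCl2, DTT. Incubation: 30 min preincubation with enzyme, 25 min cleavage at room temperature. Measured by: fluorescence, ex 355 nm, em 460 nm. Read-out basis: percent inhibition. Control set: wells without proteasome as full block, compound-free enzyme plus substrate as uninhibited.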
CHOP UPR activ – activators of apoptotic CHOP UPR arm, primary screen, cell-based, CHO-CHOP luciferase reporter, luminescence, uHTS. actives 0.34% (n = 330,000). UPR activation; percent of tunicamycin response over DMSO baseline. AID 449763, 2010. activation, % at 10 µM;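 active = at 10 µM dose, activation of 40% or more, normalized to positive control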;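 note: 100% = tunicamycin at 10 µg/mL and 0% = DMSO alone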
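Material: CHO-CHOP cells, stable luciferase reporter of PERK-eIF2a-CHOP signalling; quantity: 500 reporter cells seeded per well; buffer or medium: F12 medium containing 10% fetal bovine serum; compound: one dose, 10 µM in 0.5% DMSO; incubation: 6 h compound treatment, 37 °C; measured by: Steady-Glo luciferase luminescence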
UPR XBP1 act – activators of adaptive XBP1 UPR arm, primary screen, cell-based, CHO-XBP1 luciferase reporter, luminescence, uHTS. IRE1-XBP1 UPR activation; percent of tunicamycin response, DMSO as zero. activation, % at 20 µM. actives 0.33% (n = 330,000);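 active = versus positive control, 20 µM dose yields 30% or more activation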;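 note: 100% = tunicamycin at 10 µg/mL and 0% = DMSO only wells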
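Material: CHO cell line with stable XBP1 luciferase reporter; buffer or medium: F12 medium containing 10% fetal bovine serum; compound: single point, 20 µM final compound, 1% DMSO; incubation: 6 h treatment, 37 °C; measured by: glow luminescence from Steady-Glo reagent; evaluation: activation, % of tunicamycin; control set: tunicamycin high, DMSO low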
CTSL1 counter – Fasciola hepatica cathepsin L1 inhibitors, primary screen, counter-screen for PFM18AAP inhibitor project, biochemical, QFRET, fluorogenic peptide substrate; inhibition, % at 5.96 µM; AID 1906, 2009; recombinant F. hepatica cathepsin L1, Z-Leu-Arg-MCA fluorescence; actives 0.49% (n = 300,000);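 active = inhibition above the mean of all tested compounds plus 3 SD, set per screening campaign, cut at about 17% in these data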;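 note: 0% = plate median of test compound wells and 100% = 1 µM Z-Phe-Ala-diazomethylketone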
CHOP inhibitor – inhibitors of CHOP promoter induction, primary screen, cell-based, unfolded protein response, luciferase reporter. inhibition, % at 10 µM. AID 2732, 2010. actives 3.8% (n = 220,000). CHO-K1 CHOP-promoter luciferase, tunicamycin-induced, 15-18 h;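 active = compounds that reduced the stress-induced luciferase reporter signal by more than about 70% of percent inhibition, limit read from the data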;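 note: 0% = tunicamycin plus vehicle and 100% = wells without tunicamycin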
UPR CHOP confirm – activators of apoptotic CHOP UPR arm, confirmation, cell-based, CHO-CHOP luciferase reporter, single concentration; actives 64% (n = 1,000); activation, % at 10 µM; AID 463112, 2010; CHO-CHOP cells, CHOP-luciferase reporter luminescence; percent of tunicamycin response, DMSO as zero; shares compounds with CHOP UPR activ; in the data active = activation above about 33%;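 note: 0% = DMSO wells and 100% = tunicamycin 10 µg/mL wells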
XBP1 UPR conf – IRE1-XBP1 UPR arm activators, confirmation, cell-based, CHO-XBP1 luciferase reporter, luminescence, single concentration; shares compounds with UPR XBP1 act; activation, % at 20 µM; actives 63% (n = 1,000); AID 485299, 2010;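 active = reporter signal at least 30% of the positive control's activation in two or more of four replicate wells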;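 note: plate controls were DMSO negative control for no effect and tunicamycin 10 µg/mL positive control for full effect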
The depositor's hits bear a star; · = no result given.

SMILES	UCH37 DUB inh	CHOP UPR activ	UPR XBP1 act	CTSL1 counter	CHOP inhibitor	UPR CHOP confirm	XBP1 UPR conf
O=C(/C(=C\c1ccccc1)c1nc2ccccc2[nH]1)c1ccc(Cl)cc1	4	104*	53*	-4	87*	267*	8
COc1ccc(NC(=O)C(=O)N/N=C\c2ccc(CNC(=O)C(=O)Nc3ccc(C)c(C)c3)o2)c(OC)c1	·	135*	50*	5	·	41*	52*
Nn1cnnc1NN=Cc1ccc(F)cc1	2	·	·	·	·	·	·
O=S(=O)(NN=C1CCCc2ccccc21)c1ccc(Br)cc1	4	·	·	·	·	·	·
CCCc1n[nH]c2c1C(=NO)CCC2	0	·	·	·	·	·	·
CC(CC(=O)NC(C)(C)C)=NNC(N)=S	-1	·	·	·	·	·	·
O=C(Oc1c(CN2CCOCC2)cc(Cl)c2cccnc12)c1ccccc1F	1	79*	20	-3	67	70*	·
CC(CC(=O)N1CCCC1)=NNC(=O)c1cc2ccccc2cc1O	1	·	·	·	·	·	·
COc1cc2nc(NC(=O)c3ccc(Cl)cc3)sc(=O)c2cc1OC	-23	47*	68*	-10	·	50*	27
O=C(CNC(=O)c1cccs1)NN=Cc1ccc(Cl)cc1	5	·	·	·	·	·	·
O=C(Nc1cccc(Cl)c1)Nc1cccc(C(=O)O)c1	5	-6	-7	-1	21	·	·
CCOC(=O)C1=C(C)OC(N)=C(C#N)C1C1CCCCC1 (stereo unspecified)	19	-1	-2	1	52	·	·
COc1cc(C=NNC(=O)CCC(=O)Nc2ccc(F)cc2)ccc1O	0	·	·	·	·	·	·
CCOC(=O)C(=CNc1nc(-c2ccccc2)c(C(=O)Nc2ccc(-c3ccccc3)cc2)s1)C(=O)OCC	-113	73*	209*	0	·	43*	133*
O=C(Nc1ccc(NC(=O)c2sc3ccccc3c2Cl)cc1Cl)c1ccco1	-6	63*	342*	2	-20	34*	142*
Cc1nc(Nc2nc(-c3ccccc3)cc(=O)[nH]2)nc2ccccc12	1	3	84*	1	·	·	132*
COc1cc(C(=O)Nc2ccc(C(F)(F)F)cc2)ccc1OCC(=O)N1CCOCC1	1	3	0	·	·	·	·
COc1ccc(/C=N/Nc2ccc(C(=O)O)cc2)c(OC)c1OC	·	5	-1	5	·	·	·
COC(=O)c1ccc2nc(-c3ccc4c(c3)OCO4)cn2c1	-30	-7	-6	-4	26	·	·
CCOc1ccc(-n2c(C)cc(C(=O)CCl)c2C)cc1	3	244*	70*	-1	-427	621*	202*
N#C/C(=C/C=C/c1ccccc1)C(=O)Nc1ccccc1	4	3	-1	-2	44	·	·
Cc1ccc(NC(=O)/C(C#N)=C/c2cn(CC(=O)NCc3ccco3)c3ccccc23)cc1C	-58	124*	235*	0	-47	0	-1
COc1ccc2cc1Oc1ccc(cc1)CC1c3c(cc(OC)c4c3Oc3cc5c(cc3O4)CCNC5C2)CCN1C (stereo unspecified)	1	41*	52*	2	-5	39*	30*
CCc1cc2c(nc1CC)CCN(CCC(C)=NOC[C@H]1O[C@H](c3ccccc3)C=C[C@@H]1Oc1ccc(OC)cc1)C2	1	·	·	·	·	·	·
Cc1ccc(N2CCN(c3ccc(NCc4nc5ccccc5n4C)cc3)CC2)cc1	·	45*	66*	-6	60	37*	89*
SMILES	UCH37 DUB inh	CHOP UPR activ	UPR XBP1 act	CTSL1 counter	CHOP inhibitor	UPR CHOP confirm	XBP1 UPR conf
COCCNC(=O)C1CC(c2cccc(F)c2)=NO1 (stereo unspecified)	-1	-1	31*	-3	-9	·	0
COc1ccc(-c2cc(-c3ccccc3)c(C#N)c(S(C)(=O)=O)n2)cc1	-350	103*	45*	3	-74	119*	99*
COc1ccccc1C1NC=C([N+](=O)[O-])C=C1[N+](=O)[O-] (stereo unspecified)	9	0	-4	3	-30	·	·
Nc1c(C(=O)NN=Cc2cccnc2)cnn1-c1ccccc1	5	·	·	·	·	·	·
CCOc1cc(/C=C(\C#N)c2[nH]nc(N)c2C#N)ccc1O	·	18	32*	6	27	·	51*
CN(C)S(=O)(=O)c1ccc(N2CCCC2)c(C(=O)Nc2nc3ccccc3s2)c1	-10	125*	76*	1	-11	30	91*
O=C(/C(=N/N=C/c1ccc(O)c(O)c1)c1ccccc1)c1ccccc1	·	86*	41*	-1	62	63*	30*
COc1ccc2cc3cc(C(=O)NCCN4CCN(c5ccccc5F)CC4)oc3nc2c1	-498	1	5	6	54	·	·
CCCOc1ccc(C2/C(=C(/O)c3ccccc3)C(=O)C(=O)N2CCCN(C)C)cc1OC (stereo unspecified)	4	0	-1	-1	·	·	·
Nc1c(Cl)ncnc1NN=Cc1ccc2ccccc2n1	9	·	·	·	·	·	·
Cc1cccc(-c2n[nH]c(=S)n2N=Cc2ccco2)c1	6	·	·	·	·	·	·
CCC(=O)Nc1nnc(SCC(=O)c2ccc3c(c2)Cc2ccccc2-3)s1	2	-2	52*	0	33	·	29*
CC1=C(C)C(=NOS(=O)(=O)c2ccccc2)C=CC1=O	5	·	·	·	·	·	·
Oc1cc(-c2ccncc2)cc2cccnc12	0	70*	34*	·	·	66*	16
CN(C)CC(CCC(CN(C)C)C(O)(c1ccccc1)c1ccccc1)C(O)(c1ccccc1)c1ccccc1 (stereo unspecified)	2	77*	35*	·	·	84*	43*
COc1ccc(C(=O)/C=C/c2ccc(O)cc2)c(O)c1C/C=C(\C)CCC=C(C)C	13	11	83*	·	·	·	31*
Cc1ccc(S(=O)(=O)N(C)N=C/C=C/c2ccccc2)cc1	1	·	·	·	·	·	·
Cn1cc2c(=O)n(N=Cc3ccccc3)cnc2n1	5	·	·	·	·	·	·
Cc1nc2ccccc2n1-c1nc(-c2ccco2)cc(C(F)(F)F)n1	-10	174*	57*	-2	·	133*	43*
